The list is not random: actives were taken first. Their share in the collection is about 2%.
MT1-MMP act inh – blockers of MT1-MMP proenzyme processing, primary screen, HT1080 RFP-PRO-GFP cells, GFP/RFP fluorescence | Matrix metalloproteinase-14 (Homo sapiens), P50281 | GFP/RFP ratio change, % at 20 µM | GFP/RFP ratio fluorescence, overnight; percent of plate control window, DMSO zero | 0.061% of 360,000 active;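 active = GFP/RFP ratio change of at least 30% with cell ATP level not reduced by more than half and red fluorescence within 50% of control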
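system = RFP-PRO-GFP reporter HT1080 cells | dosing = 20 µM single dose, 1% DMSO | timing = overnight cell settling, then overnight compound exposure, 37 °C, 5% CO2 | read-out basis = GFP/RFP fluorescence ratio | controls = DMSO and RFP-L50D-GFP cell wells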
FGF22 binding-1 – binders of human FGF22 protein, primary screen, FGF22 synaptogenesis inhibitor project, biophysical, thermal shift, single point. 1.5% of 340,000 active. Fibroblast growth factor 22 (Homo sapiens), Q9HCT0. recombinant FGF22 thermal shift, SYPRO orange fluorescence; percent of sucrose octasulfate shift, DMSO zero. activity (Tm shift, normalised), % at 9.99 µM;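 active = mean Tm shift, scaled 0 neutral to 100 positive control, at about 1.3% or above, every replicate too, limit read from the data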
VLA-4 inh – inhibition in human VLA-4 binding assay, primary screen, VLA-4 allosteric modulator project, MLPCN library, flow cytometry, VLA-4 expressing cells; Integrin alpha-4 (Homo sapiens), P13612; ligand binding flow cytometry; inhibition, % (about 7 µM as worked out from the volumes in the protocol); 0.2% of 330,000 active; AID 2557, 2010; in the data active = inhibition above about 50%
ABCB6 inh MLPCN – ABCB6 transporter inhibitors, primary screen, K562-ABCB6 cells, flow cytometry, MLPCN library; K562-ABCB6 porphyrin accumulation, 1 h; stronger effect = lower value; fluorescence ratio to DMSO, % at 10 µM; 0.19% of 360,000 active;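 active = fluorescence ratio to DMSO below 75%, the collection mean minus 3 SD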;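 also: signal is porphyrin accumulated inside mitochondria; lower ratio means ABCB6 inhibition with less porphyrin fluorescence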
Granule exo inh – LAMP-1 surface exposure blockers, TALL-104 cells – cell-based, flow cytometry, MLPCN library, primary screen; TALL-104 LAMP-1 surface exposure; cells stimulated with thapsigargin and PMA; 0.66% of 360,000 active; inhibition, % at 10 µM; AID 651702, 2012;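 active = inhibition above about 55%, limit read from the data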
DAGLB inhibitor – DAGLB lipase inhibitors, primary screen, biochemical, fluorescence, HTS. HEK293T DAGLB membrane lysate, EnzChek fluorogenic substrate. inhibition, % at 5.17 µM. 0.059% of 340,000 active. AID 504411, 2011; in the data active = inhibition above about 34%
FGF22 binding-2 – binders of human FGF22 protein, dose response, FGF22 synaptogenesis inhibitor project, biophysical, thermal shift, cherry-pick retest | recombinant FGF22 thermal shift, SYPRO orange fluorescence | shares compounds with FGF22 binding-1 | 2% of 1,000 active | thermal shift activity, °C (ΔTm) at 38 µM;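 active = fitted rise in melting shift crosses a set limit at or below the top valid dose tested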
FGF22 TSA – binders of human FGF22 protein, dose response, FGF22 synaptogenesis inhibitor project, biophysical, thermal shift, dry powder; shares compounds with FGF22 binding-1; Thermal shift assay, SYPRO orange, melting temperature shift; Tm shift (activity), % at 38 µM; 50 tested, under 10 active; AID 743017, 2013;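 active = compounds whose fitted dose curve of melting temperature shift rises past a set threshold within the tested doses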
TSA no protein – compound-only thermal shift signal without protein, dose response, artefact control for FGF22 binder project, biochemical, cherry-picked samples, RT-PCR instrument; shares compounds with FGF22 binding-1; compound-only SYPRO orange thermal shift counter-screen, no protein; AC50, µM (doses to about 38 µM); 2% of 1,000 active;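 active = rising signal whose fitted curve reaches the 0.54 level within the top valid dose, showing a melting point, actives reach about 13 µM in these data; inactive = the rest, including activity in the opposite direction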; also: value is where the raw curve crosses a fixed level and not half-maximal
A number is an active result.

How did CN(C)CC#Cc1ccc([C@H]2[C@H](CO)N3CCCCN(C(=O)CN(C)C)C[C@@H]23)cc1 do in these assays?
FGF22 binding-1: inactive

What do the screens show for `CO[C@H]1CN(C)C(=O)c2cc(NS(=O)(=O)CC(F)(F)F)ccc2OC[C@@H](C)N(C(=O)NC(C)C)C[C@H]1C`?
FGF22 binding-1: inactive

How did C#CCOc1ccc(/C=N/NC(=O)c2cccnc2)cc1OCC do in these assays?
MT1-MMP act inh: inactive; FGF22 binding-1: inactive; VLA-4 inh: inactive; ABCB6 inh MLPCN: inactive; Granule exo inh: inactive; DAGLB inhibitor: inactive

How did Cc1noc(C)c1S(=O)(=O)Nc1ccc2c(c1)CC(=O)N([C@H](C)CO)C[C@H](C)[C@@H](CN(C)C(=O)Nc1ccc3c(c1)OCO3)O2 do in these assays?
FGF22 binding-1: inactive

How did O=C(CNC(=O)c1cccc(Br)c1)N/N=C/c1cc(Br)cc(Br)c1O do in these assays?
MT1-MMP act inh: inactive; FGF22 binding-1: 1.7; VLA-4 inh: inactive; ABCB6 inh MLPCN: inactive; Granule exo inh: inactive; DAGLB inhibitor: inactive; FGF22 binding-2: inactive; TSA no protein: inactive

Results for O=Cc1ccc(-c2cccc(C(=O)O)c2)o1 ?
MT1-MMP act inh: inactive; FGF22 binding-1: inactive; VLA-4 inh: inactive; ABCB6 inh MLPCN: inactive; Granule exo inh: inactive; DAGLB inhibitor: inactive

Results for O=C(Cc1n[nH]c(=O)[nH]c1=O)N/N=C/c1c(O)ccc2ccccc12 ?
MT1-MMP act inh: inactive; FGF22 binding-1: 1.4; VLA-4 inh: inactive; ABCB6 inh MLPCN: inactive; Granule exo inh: inactive; DAGLB inhibitor: inactive; TSA no protein: 10µM

What do the screens show for `O=S(=O)(N[C@@H]1CC[C@H](CCn2cc(-c3ccccc3F)nn2)O[C@H]1CO)c1ccc(Cl)cc1`?
FGF22 binding-1: inactive

How did O=Cc1cc(OCc2ccccc2)ccc1[B-](F)(F)F do in these assays?
MT1-MMP act inh: inactive; FGF22 binding-1: 1.5; ABCB6 inh MLPCN: inactive; Granule exo inh: inactive; DAGLB inhibitor: inactive; FGF22 binding-2: inactive; TSA no protein: inactive

Results for COc1ccc2c3c(n(C)c2c1)[C@@H](CO)N(C(=O)c1cccc(F)c1)CC31CCN(C(=O)c2cccc(F)c2)CC1 ?
FGF22 binding-1: inactive

Results for CC(C)NC(=O)Nc1ccc2c(c1)C(=O)N([C@H](C)CO)C[C@@H](C)[C@H](CN(C)Cc1ccc3c(c1)OCO3)O2 ?
FGF22 binding-1: inactive

How did C[C@@H]1CN([C@@H](C)CO)C(=O)c2cccc(NC(=O)c3ccc(-c4nccs4)cc3)c2O[C@@H]1CN(C)C do in these assays?
FGF22 binding-1: 5.0; FGF22 binding-2: inactive; TSA no protein: inactive

How did C[C@@H]1CN([C@@H](C)CO)S(=O)(=O)c2ccc(C3=CCCCC3)cc2O[C@H]1CN(C)C(=O)CN(C)C do in these assays?
FGF22 binding-1: 1.3; FGF22 binding-2: inactive; TSA no protein: inactive

What do the screens show for `COc1ccc(NS(=O)(=O)c2cccc(C(=O)NN=Cc3ccc(OC)c(O)c3)c2)cc1`?
MT1-MMP act inh: inactive; FGF22 binding-1: 34; VLA-4 inh: inactive; ABCB6 inh MLPCN: inactive; Granule exo inh: inactive; DAGLB inhibitor: inactive; FGF22 binding-2: inactive; TSA no protein: inactive

How did C[C@@H]1CN([C@@H](C)CO)C(=O)c2cc(NS(=O)(=O)c3cn(C)cn3)ccc2O[C@@H](C)CCCCO[C@@H]1CN(C)Cc1ccc(C(F)(F)F)cc1 do in these assays?
FGF22 binding-1: inactive

What do the screens show for `CCCCCOc1ccc(NC(=O)C(=O)NCCCn2ccnc2)cc1`?
MT1-MMP act inh: inactive; VLA-4 inh: inactive; ABCB6 inh MLPCN: inactive; Granule exo inh: inactive; DAGLB inhibitor: inactive

What do the screens show for `COc1ccc(NC(=O)CN(C)C(=O)c2cn(-c3ccccc3)nc2-c2cccs2)cc1`?
MT1-MMP act inh: inactive; FGF22 binding-1: inactive; VLA-4 inh: inactive; ABCB6 inh MLPCN: inactive; Granule exo inh: inactive; DAGLB inhibitor: inactive

Results for CN1CCN(NC(=O)c2cc(-c3ccccn3)nc3ccccc23)CC1 ?
MT1-MMP act inh: inactive; FGF22 binding-1: inactive; VLA-4 inh: inactive; ABCB6 inh MLPCN: inactive; Granule exo inh: inactive; DAGLB inhibitor: inactive

Results for Cc1noc(C)c1S(=O)(=O)N(C)C[C@H]1Oc2ccc(NS(=O)(=O)c3cccs3)cc2C(=O)N([C@@H](C)CO)C[C@H]1C ?
FGF22 binding-1: 2.1; FGF22 binding-2: inactive; TSA no protein: inactive

Results for NS(=O)(=O)c1ccc(CCNC(c2ccccc2)c2ccccc2)cc1 ?
MT1-MMP act inh: inactive; FGF22 binding-1: inactive; VLA-4 inh: inactive; ABCB6 inh MLPCN: inactive; Granule exo inh: inactive; DAGLB inhibitor: inactive

Results for CNC[C@H]1OCCCC[C@@H](C)Oc2ccc(NC(=O)Nc3ccc(C(F)(F)F)cc3)cc2C(=O)N([C@H](C)CO)C[C@@H]1C ?
FGF22 binding-1: 7.0; FGF22 binding-2: inactive; TSA no protein: inactive

Results for CCc1ccc(C(=O)NNC(=O)c2cccc(N3C(=O)CCC3=O)c2)cc1 ?
MT1-MMP act inh: inactive; FGF22 binding-1: 19; VLA-4 inh: inactive; ABCB6 inh MLPCN: inactive; Granule exo inh: inactive; DAGLB inhibitor: inactive; FGF22 binding-2: inactive; TSA no protein: inactive

What do the screens show for `O=C(O)Cn1cc(/C=N/NC(=O)c2cc3cc(Br)ccc3o2)c2ccccc21`?
MT1-MMP act inh: inactive; FGF22 binding-1: 1.4; VLA-4 inh: inactive; ABCB6 inh MLPCN: inactive; Granule exo inh: inactive; DAGLB inhibitor: inactive; FGF22 binding-2: inactive; TSA no protein: inactive

What do the screens show for `O=C(CC1CC1)N1CC2(C1)[C@H](c1ccccc1)[C@H](CO)N2C(=O)c1cnccn1`?
FGF22 binding-1: 1.4; FGF22 binding-2: inactive; TSA no protein: inactive
